ChEMBL document CHEMBL3734760 (Bioorg Med Chem Lett, 2015)

How the values were obtained:
Prolyl endopeptidase FAP = biological target: T1, Prolyl endopeptidase FAP (Bos taurus, UniProt A5D7B7); experiment: Inhibition of bovine serum FAP
T1 sequence (A5D7B7 whole entry): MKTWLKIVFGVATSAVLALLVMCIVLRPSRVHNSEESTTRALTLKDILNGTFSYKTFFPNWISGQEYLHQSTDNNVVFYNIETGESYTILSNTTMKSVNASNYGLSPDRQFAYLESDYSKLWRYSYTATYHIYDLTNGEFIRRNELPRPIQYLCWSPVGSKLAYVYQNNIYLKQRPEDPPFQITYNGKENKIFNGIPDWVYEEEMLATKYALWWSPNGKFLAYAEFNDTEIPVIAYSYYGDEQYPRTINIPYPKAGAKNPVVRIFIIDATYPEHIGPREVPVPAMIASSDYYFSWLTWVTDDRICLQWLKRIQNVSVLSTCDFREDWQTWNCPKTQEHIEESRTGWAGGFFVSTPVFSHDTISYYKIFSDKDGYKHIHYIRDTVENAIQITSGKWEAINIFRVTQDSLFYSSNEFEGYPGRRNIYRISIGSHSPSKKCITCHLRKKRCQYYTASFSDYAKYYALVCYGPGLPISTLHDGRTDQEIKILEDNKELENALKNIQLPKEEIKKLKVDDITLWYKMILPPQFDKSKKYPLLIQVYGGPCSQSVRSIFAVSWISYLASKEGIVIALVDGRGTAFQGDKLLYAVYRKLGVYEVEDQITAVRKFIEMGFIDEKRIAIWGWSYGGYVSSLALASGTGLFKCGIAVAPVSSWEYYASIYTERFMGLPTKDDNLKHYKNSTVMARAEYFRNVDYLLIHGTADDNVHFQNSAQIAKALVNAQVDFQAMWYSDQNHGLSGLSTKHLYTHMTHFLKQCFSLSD

Dipeptidyl peptidase 2 = Dipeptidyl peptidase 2 (Homo sapiens, UniProt Q9UHL4); experiment: Inhibition of N-terminal FLAG tagged human QPP expressed in Sf9 cells using Nle-Pro-AMC substrate after 30 mins by plate reader analysis
[1] = biological target: Voltage-gated inwardly rectifying potassium channel KCNH2 (Homo sapiens, UniProt Q12809); experiment: Inhibition of human ERG assessed as reduction in IKr current
Chain of Voltage-gated inwardly rectifying potassium channel KCNH2 (Q12809 whole entry): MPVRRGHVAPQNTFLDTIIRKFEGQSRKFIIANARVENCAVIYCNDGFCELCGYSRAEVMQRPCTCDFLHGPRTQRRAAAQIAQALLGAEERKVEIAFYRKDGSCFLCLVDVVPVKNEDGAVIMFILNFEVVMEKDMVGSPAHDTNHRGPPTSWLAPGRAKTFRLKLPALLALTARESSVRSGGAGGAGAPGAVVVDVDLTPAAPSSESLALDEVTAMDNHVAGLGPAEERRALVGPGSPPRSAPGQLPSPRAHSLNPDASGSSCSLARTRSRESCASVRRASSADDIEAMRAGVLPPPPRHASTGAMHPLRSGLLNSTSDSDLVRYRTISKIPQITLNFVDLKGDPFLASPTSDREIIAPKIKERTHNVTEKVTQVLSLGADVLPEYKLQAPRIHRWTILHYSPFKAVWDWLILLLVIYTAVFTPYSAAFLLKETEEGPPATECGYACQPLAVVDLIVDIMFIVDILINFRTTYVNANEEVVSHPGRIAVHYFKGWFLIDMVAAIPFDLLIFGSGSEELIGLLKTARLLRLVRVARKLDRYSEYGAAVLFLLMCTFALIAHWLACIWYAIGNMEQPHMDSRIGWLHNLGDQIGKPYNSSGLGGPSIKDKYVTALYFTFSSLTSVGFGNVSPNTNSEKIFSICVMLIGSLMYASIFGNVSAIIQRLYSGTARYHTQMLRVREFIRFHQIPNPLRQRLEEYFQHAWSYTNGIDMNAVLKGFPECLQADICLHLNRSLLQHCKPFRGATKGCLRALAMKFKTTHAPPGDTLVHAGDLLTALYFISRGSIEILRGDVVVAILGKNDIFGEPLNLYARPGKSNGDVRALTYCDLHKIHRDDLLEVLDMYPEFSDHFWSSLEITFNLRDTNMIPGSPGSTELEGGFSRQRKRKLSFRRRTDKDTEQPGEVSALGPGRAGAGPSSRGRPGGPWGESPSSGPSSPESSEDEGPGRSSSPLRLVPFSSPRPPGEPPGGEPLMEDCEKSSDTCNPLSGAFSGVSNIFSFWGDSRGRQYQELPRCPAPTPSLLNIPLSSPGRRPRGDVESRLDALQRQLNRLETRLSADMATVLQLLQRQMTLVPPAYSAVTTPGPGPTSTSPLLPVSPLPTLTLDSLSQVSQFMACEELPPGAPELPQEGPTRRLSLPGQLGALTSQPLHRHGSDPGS

Canis familiaris = experiment: Dose normalized AUC in dog at 1 mg/kg, iv and 2 mg/kg, po; format: ADME, organism-based, Canis lupus familiaris; conditions: in vivo
Procedure, shortened: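 Dogs were dosed 1 mg/kg iv and 2 mg/kg po. AUC is reported normalized to dose in µM h/mg/kg.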

[2] = biological target: Voltage-dependent L-type calcium channel subunit alpha-1C (Homo sapiens, UniProt Q13936); experiment: […]
Chain of Voltage-dependent L-type calcium channel subunit alpha-1C (Q13936 whole entry): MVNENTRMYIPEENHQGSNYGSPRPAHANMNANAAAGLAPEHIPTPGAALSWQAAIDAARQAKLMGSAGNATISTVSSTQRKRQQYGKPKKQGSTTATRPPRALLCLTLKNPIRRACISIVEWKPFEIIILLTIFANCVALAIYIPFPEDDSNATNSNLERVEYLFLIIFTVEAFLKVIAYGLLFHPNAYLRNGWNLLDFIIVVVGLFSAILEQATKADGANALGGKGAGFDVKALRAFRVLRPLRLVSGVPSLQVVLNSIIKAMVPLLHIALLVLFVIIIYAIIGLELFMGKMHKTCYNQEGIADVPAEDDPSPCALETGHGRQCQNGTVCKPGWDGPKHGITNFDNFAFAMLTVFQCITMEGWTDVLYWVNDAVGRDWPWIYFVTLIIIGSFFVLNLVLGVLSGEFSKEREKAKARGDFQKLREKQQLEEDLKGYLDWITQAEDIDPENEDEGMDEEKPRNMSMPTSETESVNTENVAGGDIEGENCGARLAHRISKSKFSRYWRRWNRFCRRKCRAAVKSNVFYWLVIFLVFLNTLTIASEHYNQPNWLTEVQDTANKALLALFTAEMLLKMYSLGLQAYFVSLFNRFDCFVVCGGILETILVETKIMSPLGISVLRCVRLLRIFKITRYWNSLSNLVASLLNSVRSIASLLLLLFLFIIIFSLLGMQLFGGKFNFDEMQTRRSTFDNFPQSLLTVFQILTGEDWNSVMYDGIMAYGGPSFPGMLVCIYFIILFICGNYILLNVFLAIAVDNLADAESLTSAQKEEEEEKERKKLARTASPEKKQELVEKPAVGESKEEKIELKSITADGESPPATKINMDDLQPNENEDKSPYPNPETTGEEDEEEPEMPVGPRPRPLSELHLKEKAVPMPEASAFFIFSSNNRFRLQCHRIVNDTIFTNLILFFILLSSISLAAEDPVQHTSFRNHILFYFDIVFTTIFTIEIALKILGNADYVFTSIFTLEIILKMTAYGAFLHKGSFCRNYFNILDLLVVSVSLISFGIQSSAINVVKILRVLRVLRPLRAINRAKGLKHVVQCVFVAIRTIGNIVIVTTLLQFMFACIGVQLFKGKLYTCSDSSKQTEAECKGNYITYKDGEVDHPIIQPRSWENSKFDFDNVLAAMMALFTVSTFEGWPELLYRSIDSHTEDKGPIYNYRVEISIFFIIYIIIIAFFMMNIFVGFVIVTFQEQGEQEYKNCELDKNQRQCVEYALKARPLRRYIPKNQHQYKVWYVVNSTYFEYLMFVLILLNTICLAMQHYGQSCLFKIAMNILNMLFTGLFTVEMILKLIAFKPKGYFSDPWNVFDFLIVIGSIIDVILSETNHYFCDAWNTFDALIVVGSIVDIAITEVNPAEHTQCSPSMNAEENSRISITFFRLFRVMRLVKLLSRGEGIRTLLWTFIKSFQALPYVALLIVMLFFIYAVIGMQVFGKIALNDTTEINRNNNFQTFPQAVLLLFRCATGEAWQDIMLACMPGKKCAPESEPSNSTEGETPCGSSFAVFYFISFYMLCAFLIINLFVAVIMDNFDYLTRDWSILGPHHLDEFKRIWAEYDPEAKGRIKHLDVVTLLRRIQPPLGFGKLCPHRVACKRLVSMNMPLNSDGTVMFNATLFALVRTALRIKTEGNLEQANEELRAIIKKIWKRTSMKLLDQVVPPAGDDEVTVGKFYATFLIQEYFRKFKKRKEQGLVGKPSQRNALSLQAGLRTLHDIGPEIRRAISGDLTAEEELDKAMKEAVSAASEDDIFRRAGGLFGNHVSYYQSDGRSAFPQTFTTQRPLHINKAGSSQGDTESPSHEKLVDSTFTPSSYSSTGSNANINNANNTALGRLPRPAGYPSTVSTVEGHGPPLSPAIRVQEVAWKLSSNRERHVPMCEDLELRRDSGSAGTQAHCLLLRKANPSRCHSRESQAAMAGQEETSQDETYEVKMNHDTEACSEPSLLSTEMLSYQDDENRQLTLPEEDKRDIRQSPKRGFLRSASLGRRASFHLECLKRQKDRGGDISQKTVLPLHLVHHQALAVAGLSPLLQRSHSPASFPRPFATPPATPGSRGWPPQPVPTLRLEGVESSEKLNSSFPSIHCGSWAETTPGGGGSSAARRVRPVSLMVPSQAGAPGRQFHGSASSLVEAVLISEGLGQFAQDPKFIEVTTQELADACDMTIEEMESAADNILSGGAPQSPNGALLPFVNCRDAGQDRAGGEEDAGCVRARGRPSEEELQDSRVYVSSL

Dipeptidyl peptidase 8 = Dipeptidyl peptidase 8 (Homo sapiens, UniProt Q6V1X1); experiment: Inhibition of C-terminal His-tagged DPP8 (unknown origin) expressed in COS7 cells using H-Ala-Pro-pNA substrate preincubated for 15 mins; format: cell-based, COS-7
Chain of Dipeptidyl peptidase 8 (Q6V1X1 whole entry): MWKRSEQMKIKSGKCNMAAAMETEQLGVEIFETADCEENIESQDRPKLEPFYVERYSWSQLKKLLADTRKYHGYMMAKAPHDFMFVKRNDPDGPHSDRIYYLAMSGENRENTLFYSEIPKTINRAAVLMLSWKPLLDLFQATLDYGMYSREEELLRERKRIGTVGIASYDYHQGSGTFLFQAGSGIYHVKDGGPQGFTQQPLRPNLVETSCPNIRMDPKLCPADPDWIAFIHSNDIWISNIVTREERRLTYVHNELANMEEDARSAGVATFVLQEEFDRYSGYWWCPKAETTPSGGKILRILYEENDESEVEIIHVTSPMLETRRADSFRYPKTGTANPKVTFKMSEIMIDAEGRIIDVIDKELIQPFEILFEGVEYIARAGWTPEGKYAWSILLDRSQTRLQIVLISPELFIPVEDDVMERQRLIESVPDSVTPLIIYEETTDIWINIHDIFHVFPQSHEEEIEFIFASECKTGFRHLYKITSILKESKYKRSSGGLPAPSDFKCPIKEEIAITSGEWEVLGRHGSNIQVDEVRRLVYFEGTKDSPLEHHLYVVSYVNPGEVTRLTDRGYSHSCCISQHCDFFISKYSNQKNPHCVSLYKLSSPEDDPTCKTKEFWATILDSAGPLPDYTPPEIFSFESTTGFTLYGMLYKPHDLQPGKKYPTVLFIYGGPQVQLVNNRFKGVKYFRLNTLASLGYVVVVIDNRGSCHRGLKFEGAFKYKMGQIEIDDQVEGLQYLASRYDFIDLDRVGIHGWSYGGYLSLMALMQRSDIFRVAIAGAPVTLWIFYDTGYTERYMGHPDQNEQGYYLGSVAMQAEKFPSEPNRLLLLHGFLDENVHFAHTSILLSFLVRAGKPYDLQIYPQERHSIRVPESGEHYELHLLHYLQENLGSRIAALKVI

Rattus norvegicus = experiment: Dose normalized AUC in rat at 1 mg/kg, iv and 2 mg/kg, po; format: ADME, organism-based; conditions: in vivo
Procedure, shortened: (§1)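 Rats received 1 mg/kg iv plus 2 mg/kg po, or 0.4 mg/kg iv alone. Plasma clearance is reported in ml/min/kg, half-life in h, and AUC normalized to dose in µM h/mg/kg.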

[3] = Plasma clearance in rat at 1 mg/kg, iv and 2 mg/kg, po; format: ADME, organism-based; procedure, shortened: as §1
[4] = Half life in rat at 1 mg/kg, iv and 2 mg/kg, po; format: ADME, organism-based; conditions: in vivo; procedure, shortened: as §1
[5] = Oral bioavailability in rat at 2 mg/kg; format: ADME, organism-based; conditions: in vivo; procedure, shortened: as §1
[6] = Half life in dog at 1 mg/kg, iv and 2 mg/kg, po; format: ADME, organism-based, Canis lupus familiaris; conditions: in vivo
[7] = Plasma clearance in dog at 1 mg/kg, iv and 2 mg/kg, po; format: ADME, organism-based, Canis lupus familiaris
[8] = Oral bioavailability in dog at 2 mg/kg; format: ADME, organism-based, Canis lupus familiaris; conditions: in vivo

N[C@H]1C[C@@H](N2Cc3cn(S(=O)(=O)c4ccccc4)nc3C2)CO[C@@H]1c1cc(F)ccc1F
IC50 (Prolyl endopeptidase FAP): > 100 µM

CS(=O)(=O)c1n[nH]c2c1CN([C@H]1CO[C@H](c3cc(F)ccc3F)[C@@H](N)C1)C2
IC50 (Prolyl endopeptidase FAP): 20 µM
IC50 (Dipeptidyl peptidase 2): > 100 µM

N[C@H]1C[C@@H](N2Cc3cn[nH]c3C2)CO[C@@H]1c1cc(F)ccc1F
IC50 (Prolyl endopeptidase FAP): > 100 µM
IC50 [1]: > 30 µM
AUC/dose (Canis familiaris): 16 µM·h/mg/kg
IC50 [2]: > 30 µM

N[C@H]1C[C@@H](N2Cc3[nH]nc(S(=O)(=O)c4ccccc4)c3C2)CO[C@@H]1c1cc(F)ccc1F
IC50 (Prolyl endopeptidase FAP): 14 µM

CC(C)S(=O)(=O)c1n[nH]c2c1CN([C@H]1CO[C@H](c3cc(F)ccc3F)[C@@H](N)C1)C2
IC50 (Prolyl endopeptidase FAP): 16 µM
IC50 (Dipeptidyl peptidase 8): > 100 µM
IC50 (Dipeptidyl peptidase 2): > 100 µM

N[C@H]1C[C@@H](N2Cc3[nH]nc(NS(=O)(=O)CC(F)(F)F)c3C2)CO[C@@H]1c1cc(F)ccc1F
IC50 (Prolyl endopeptidase FAP): 32 µM
IC50 (Dipeptidyl peptidase 8): > 100 µM
IC50 (Dipeptidyl peptidase 2): > 100 µM

N[C@H]1C[C@@H](N2Cc3cn(S(=O)(=O)c4cccc(C(F)(F)F)c4)nc3C2)CO[C@@H]1c1cc(F)ccc1F
IC50 (Prolyl endopeptidase FAP): > 100 µM
IC50 (Dipeptidyl peptidase 2): > 100 µM

N[C@H]1C[C@@H](N2Cc3[nH]nc(NC(=O)C4CC4)c3C2)CO[C@@H]1c1cc(F)ccc1F
IC50 (Prolyl endopeptidase FAP): 22 µM
IC50 (Dipeptidyl peptidase 8): > 100 µM
AUC/dose (Rattus norvegicus): 0.6 µM·h/mg/kg
IC50 (Dipeptidyl peptidase 2): > 100 µM
clearance [3]: 3.84 L/h/kg
half-life [4]: 5.5 h

CCCS(=O)(=O)n1cc2c(n1)CN([C@H]1CO[C@H](c3cc(F)ccc3F)[C@@H](N)C1)C2
IC50 (Prolyl endopeptidase FAP): > 100 µM
IC50 (Dipeptidyl peptidase 8): > 100 µM
IC50 (Dipeptidyl peptidase 2): > 100 µM

N[C@H]1C[C@@H](N2Cc3[nH]nc(NC(=O)c4ccncc4)c3C2)CO[C@@H]1c1cc(F)ccc1F
IC50 (Prolyl endopeptidase FAP): 27 µM
IC50 (Dipeptidyl peptidase 2): > 100 µM

N[C@H]1C[C@@H](N2Cc3cn(S(=O)(=O)C(F)(F)F)nc3C2)CO[C@@H]1c1cc(F)ccc1F
IC50 (Prolyl endopeptidase FAP): > 100 µM
IC50 (Dipeptidyl peptidase 8): > 100 µM
IC50 (Dipeptidyl peptidase 2): > 100 µM

CCC(=O)Nc1n[nH]c2c1CN([C@H]1CO[C@H](c3cc(F)ccc3F)[C@@H](N)C1)C2
IC50 (Prolyl endopeptidase FAP): 47 µM
IC50 (Dipeptidyl peptidase 8): > 100 µM
AUC/dose (Rattus norvegicus): 0.7 µM·h/mg/kg
IC50 (Dipeptidyl peptidase 2): > 100 µM
clearance [3]: 3.6 L/h/kg
half-life [4]: 2.2 h

CCS(=O)(=O)n1cc2c(n1)CN([C@H]1CO[C@H](c3cc(F)ccc3F)[C@@H](N)C1)C2
IC50 (Prolyl endopeptidase FAP): 69 µM
IC50 (Dipeptidyl peptidase 8): > 100 µM
AUC/dose (Rattus norvegicus): 22 µM·h/mg/kg
IC50 [1]: > 60 µM
IC50 (Dipeptidyl peptidase 2): > 100 µM
AUC/dose (Canis familiaris): 25 µM·h/mg/kg
bioavailability [5]: 84%
half-life [6]: 13 h
IC50 [2]: > 30 µM
clearance [7]: 0.198 L/h/kg
clearance [3]: 0.096 L/h/kg
bioavailability [8]: 100%
half-life [4]: 5.2 h

CS(=O)(=O)n1cc2c(n1)CN([C@H]1CO[C@H](c3cc(F)ccc3F)[C@@H](N)C1)C2 [OMARIGLIPTIN]
IC50 (Prolyl endopeptidase FAP): > 100 µM
IC50 (Dipeptidyl peptidase 8): > 100 µM
AUC/dose (Rattus norvegicus): 48 µM·h/mg/kg
IC50 (Dipeptidyl peptidase 2): > 100 µM
AUC/dose (Canis familiaris): 54 µM·h/mg/kg
half-life [6]: 22 h
IC50 [2]: > 30 µM
clearance [7]: 0.054 L/h/kg
bioavailability [8]: 100%

CCS(=O)(=O)Nc1n[nH]c2c1CN([C@H]1CO[C@H](c3cc(F)ccc3F)[C@@H](N)C1)C2
IC50 (Prolyl endopeptidase FAP): 32 µM
AUC/dose (Rattus norvegicus): 3.4 µM·h/mg/kg
clearance [3]: 0.72 L/h/kg
half-life [4]: 2.1 h

Cn1cnc(S(=O)(=O)n2cc3c(n2)CN([C@H]2CO[C@H](c4cc(F)ccc4F)[C@@H](N)C2)C3)c1
IC50 (Prolyl endopeptidase FAP): 95 µM

N[C@H]1C[C@@H](N2Cc3[nH]nc(NS(=O)(=O)Cc4ccncc4)c3C2)CO[C@@H]1c1cc(F)ccc1F
IC50 (Prolyl endopeptidase FAP): 60 µM
IC50 (Dipeptidyl peptidase 8): > 100 µM

N[C@H]1C[C@@H](N2Cc3cnn(S(=O)(=O)C4CCCC4)c3C2)CO[C@@H]1c1cc(F)ccc1F
IC50 (Prolyl endopeptidase FAP): 26 µM
IC50 (Dipeptidyl peptidase 8): > 100 µM
AUC/dose (Rattus norvegicus): 0.4 µM·h/mg/kg
IC50 (Dipeptidyl peptidase 2): > 100 µM
clearance [3]: 5.76 L/h/kg
half-life [4]: 0.5 h

N[C@H]1C[C@@H](N2Cc3[nH]nc(NS(=O)(=O)c4c[nH]cn4)c3C2)CO[C@@H]1c1cc(F)ccc1F
IC50 (Prolyl endopeptidase FAP): 6.3 µM

CC(C)S(=O)(=O)n1cc2c(n1)CN([C@H]1CO[C@H](c3cc(F)ccc3F)[C@@H](N)C1)C2
IC50 (Prolyl endopeptidase FAP): > 100 µM
IC50 (Dipeptidyl peptidase 8): > 100 µM
AUC/dose (Rattus norvegicus): 5.6 µM·h/mg/kg
IC50 (Dipeptidyl peptidase 2): > 100 µM
bioavailability [5]: 93%
clearance [3]: 0.42 L/h/kg
half-life [4]: 1.3 h

N[C@H]1C[C@@H](N2Cc3[nH]nc(NS(=O)(=O)C4CC4)c3C2)CO[C@@H]1c1cc(F)ccc1F
IC50 (Prolyl endopeptidase FAP): 3.8 µM
AUC/dose (Rattus norvegicus): 1.6 µM·h/mg/kg
IC50 (Dipeptidyl peptidase 2): > 100 µM
clearance [3]: 1.44 L/h/kg
half-life [4]: 1.5 h

CS(=O)(=O)Nc1n[nH]c2c1CN([C@H]1CO[C@H](c3cc(F)ccc3F)[C@@H](N)C1)C2
IC50 (Prolyl endopeptidase FAP): 8.8 µM
IC50 (Dipeptidyl peptidase 8): > 100 µM
AUC/dose (Rattus norvegicus): 2.5 µM·h/mg/kg
IC50 (Dipeptidyl peptidase 2): > 100 µM
clearance [3]: 0.96 L/h/kg
half-life [4]: 2 h

N[C@H]1C[C@@H](N2Cc3cn(S(=O)(=O)C4CC4)nc3C2)CO[C@@H]1c1cc(F)ccc1F
IC50 (Prolyl endopeptidase FAP): > 100 µM
IC50 (Dipeptidyl peptidase 8): > 100 µM
AUC/dose (Rattus norvegicus): 47 µM·h/mg/kg
AUC/dose (Canis familiaris): 25 µM·h/mg/kg
half-life [6]: 17 h
IC50 [2]: > 30 µM
clearance [7]: 0.096 L/h/kg
clearance [3]: 0.054 L/h/kg
bioavailability [8]: 90%
half-life [4]: 6.2 h

N[C@H]1C[C@@H](N2Cc3cnn(S(=O)(=O)C4CC4)c3C2)CO[C@@H]1c1cc(F)ccc1F
IC50 (Prolyl endopeptidase FAP): 54 µM
IC50 (Dipeptidyl peptidase 8): > 100 µM
AUC/dose (Rattus norvegicus): 1.7 µM·h/mg/kg
bioavailability [5]: 79%
clearance [3]: 1.44 L/h/kg
half-life [4]: 1.6 h

N[C@H]1C[C@@H](N2Cc3[nH]nc(NC(=O)c4nccs4)c3C2)CO[C@@H]1c1cc(F)ccc1F
IC50 (Prolyl endopeptidase FAP): 40 µM

Cn1cnc(S(=O)(=O)n2ncc3c2CN([C@H]2CO[C@H](c4cc(F)ccc4F)[C@@H](N)C2)C3)c1
IC50 (Prolyl endopeptidase FAP): 45 µM

N[C@H]1C[C@@H](N2Cc3cn(S(=O)(=O)C4CCCC4)nc3C2)CO[C@@H]1c1cc(F)ccc1F
IC50 (Prolyl endopeptidase FAP): 50 µM
AUC/dose (Rattus norvegicus): 0.9 µM·h/mg/kg
clearance [3]: 2.46 L/h/kg
half-life [4]: 1.5 h
